Assay results from ChEMBL document CHEMBL1764999, “In vitro characterization of human peptide transporter hPEPT1 interactions and passive permeation studies of short cationic antimicrobial peptides” (J Med Chem, 2011).
Values after ≈ are worked out from the molar mass of the structure shown. Square brackets hold non-standard residues; d marks the D form. Peptide text beside a SMILES is read from it. * marks the point of attachment. Phe(4-guanidino) = N=C(N)Nc1ccc(C[C@H](N)C(=O)O)cc1; Bip = N[C@@H](Cc1ccc(-c2ccccc2)cc1)C(=O)O; Dip = N[C@H](C(=O)O)C(c1ccccc1)c1ccccc1; NHBn = c1ccc(CN*)cc1

Assays:
Staphylococcus aureus [1] = assay: Antibacterial activity against Staphylococcus aureus by micro dilution method; format: functional
[2] = Apparent permeability of the compound by PAMPA; format: ADME
[3] = target: T1, Solute carrier family 15 member 1 (Homo sapiens) (UniProt P46059); assay: Inhibition of human PEPT1 expressed in Xenopus laevis oocytes assessed as Inhibition of glycylsarcosine-induced transport-associated current at 0.25 to 1 mM at -60 mV membrane potential by two-electrode voltage clamp method; format: cell-based; settings: Oocyte
T1 sequence (whole entry): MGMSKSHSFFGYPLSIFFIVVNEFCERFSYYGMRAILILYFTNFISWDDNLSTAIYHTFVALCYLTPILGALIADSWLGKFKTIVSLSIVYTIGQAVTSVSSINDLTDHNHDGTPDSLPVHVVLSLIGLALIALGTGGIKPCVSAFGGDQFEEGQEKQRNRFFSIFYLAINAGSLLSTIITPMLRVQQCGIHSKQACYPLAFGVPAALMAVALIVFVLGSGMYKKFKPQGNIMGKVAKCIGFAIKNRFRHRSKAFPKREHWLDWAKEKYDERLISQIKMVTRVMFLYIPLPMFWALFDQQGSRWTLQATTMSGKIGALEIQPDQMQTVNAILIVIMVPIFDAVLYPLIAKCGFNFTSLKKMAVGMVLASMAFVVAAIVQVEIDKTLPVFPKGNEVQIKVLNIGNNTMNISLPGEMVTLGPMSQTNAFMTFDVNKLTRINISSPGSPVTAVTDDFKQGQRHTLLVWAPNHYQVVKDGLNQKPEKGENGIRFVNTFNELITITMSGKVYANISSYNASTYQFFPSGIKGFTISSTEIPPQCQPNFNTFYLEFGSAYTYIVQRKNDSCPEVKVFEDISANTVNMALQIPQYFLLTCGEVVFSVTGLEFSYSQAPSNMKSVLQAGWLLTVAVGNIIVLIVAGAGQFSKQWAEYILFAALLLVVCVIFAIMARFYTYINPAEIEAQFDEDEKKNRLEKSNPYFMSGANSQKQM
Procedure, shortened: (§1)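 The hPEPT1 cRNA-injected oocytes were clamped at -60 mV in Barth's solution with HEPES replaced by MES (pH 6.5), at room temperature. Currents from 1 mM Gly-Sar were recorded with and without test peptide (0.25-1.0 mM) at steady state. Flux used a 3.80 mm² surface. Inhibition is residual current as % of the Gly-Sar current. IC50 was fitted from mean inhibitions by Michaelis-Menten.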

[4] = target: T1, Solute carrier family 15 member 1 (Homo sapiens); assay: Inhibition of human PEPT1 expressed in Xenopus laevis oocytes assessed as effect on glycylsarcosine-induced transport-associated flux rate current at 0.25 to 1 mM at -60 mV membrane potential by two-electrode voltage clamp method; format: cell-based; settings: Oocyte; procedure, shortened: as §1
Staphylococcus aureus [5] = assay: Antibacterial activity against methicillin-resistant Staphylococcus aureus by micro dilution method; format: functional
Escherichia coli = assay: Antibacterial activity against Escherichia coli by micro dilution method; format: functional
[6] = target: T1, Solute carrier family 15 member 1 (Homo sapiens); assay: Activity of human PEPT1 expressed in Xenopus laevis oocytes assessed as induction of transport-associated flux rate current at 1 mM at -60 mV membrane potential by two-electrode voltage clamp method; format: cell-based; settings: Oocyte
Procedure, shortened: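 Oocytes were collagenase-treated (2.5 mg/mL, 70 min) and injected with ~25 ng hPEPT1 cRNA, then held 3-5 days at 17 °C. Superfused at room temperature with MES-buffered Barth's, pH 6.5, clamped at -60 mV. Current is the difference with vs without test peptide, taken 20-30 s after application. Flux in pmol/(s cm²) assumes a 3.80 mm² oocyte surface. Mean of three oocytes.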

[7] = target: T2, Solute carrier family 15 member 1 (Homo sapiens, UniProt P46059); assay: Inhibition of human PEPT1 expressed in Xenopus laevis oocytes assessed as inhibition of glycylsarcosine-induced transport-associated current at -60 mV membrane potential by two-electrode voltage clamp method; format: cell-based, Oocyte; procedure, shortened: as §1
T2 sequence (P46059 whole entry): T1 sequence (whole entry)

Row | Activity [6] [%] | Papp [2] [×10⁻⁶ cm/s] | Compound | MIC (Staphylococcus aureus [1]) [µg/mL] | Papp ([2]; read-out: Papp) [×10⁻⁶ cm/s] | inhibition [3] [%] | Activity [4] | MIC (Staphylococcus aureus [5]) [µg/mL] | MIC (Escherichia coli) [µg/mL] | IC50 [7] [mM]
1 |  |  | NCCCC[C@H](NC(=O)[C@H](Cc1ccc(-c2ccccc2)cc1)NC(=O)[C@@H](N)CCCCN)C(N)=O (H-Lys-[Bip]-Lys-NH2) | > 200 | 0.06 |  |  |  |  | 
2 |  |  | N=C(N)NCCC[C@H](NC(=O)[C@H](Cc1ccc(-c2ccccc2)cc1)NC(=O)[C@@H](N)CCCNC(=N)N)C(N)=O (H-Arg-[Bip]-Arg-NH2) | 200 (≈ 362 µM) | 0.01 | -3.3 | 56.7 pmol/(s.cm2) | 50 (≈ 90.5 µM) |  | 
3 |  |  | NCCCC[C@H](NC(=O)[C@H](Cc1ccc(-c2ccccc2)cc1)NC(=O)[C@@H](N)CCCCN)C(=O)NCc1ccccc1 (H-Lys-[Bip]-Lys-NHBn) | 15 (≈ 25.6 µM) | 0.26 |  |  | 25 (≈ 42.6 µM) | > 150 | 
4 |  |  | COC(=O)[C@H](CCCN=C(N)N)NC(=O)[C@@H](N)Cc1ccc(-c2ccccc2)cc1 (H-[Bip]-Arg-OMe) | 150 (≈ 365 µM) | 1.06 | 10.4 | 57.2 pmol/(s.cm2) |  | > 200 | 
5 |  |  | N=C(N)NCCC[C@H](N)C(=O)N[C@@H](Cc1c[nH]c2ccccc12)C(=O)N[C@@H](Cc1ccc(NC(=N)N)cc1)C(=O)NCc1ccccc1 (H-Arg-Trp-[Phe(4-guanidino)]-NHBn) | 50 (≈ 76.5 µM) | 0.47 |  |  | 10 (≈ 15.3 µM) | > 150 | 
6 |  |  | CC(C)(C)c1cc(C(C)(C)C)c2[nH]c(C(C)(C)C)c(C[C@H](N)C(=O)N[C@@H](CCCNC(=N)N)C(=O)NCCc3ccccc3)c2c1 | 2.5 (≈ 3.96 µM) | 5.27 |  |  | 2.5 (≈ 3.96 µM) | 10 (≈ 15.8 µM) | 
7 |  |  | N=C(N)NCCC[C@H](NC(=O)[C@@H](NC(=O)[C@@H](N)CCCNC(=N)N)C(c1ccccc1)c1ccccc1)C(=O)NCc1ccccc1 (H-Arg-[Dip]-Arg-NHBn) | 25 (≈ 38.9 µM) | 0.42 |  |  | 10 (≈ 15.6 µM) | > 150 | 
8 |  |  | N=C(N)Nc1ccc(C[C@H](NC(=O)[C@H](Cc2ccc(-c3ccccc3)cc2)NC(=O)[C@@H](N)Cc2ccc(NC(=N)N)cc2)C(=O)NCc2ccccc2)cc1 (H-[Phe(4-guanidino)]-[Bip]-[Phe(4-guanidino)]-NHBn) | < 2.5 | 0.9 |  |  | 5 (≈ 6.77 µM) | 75 (≈ 102 µM) | 
9 | 1.2 |  | NC(N)=NCCC[C@H](NC(=O)[C@@H](N)Cc1c[nH]c2ccccc12)C(=O)NCc1ccccc1 (H-Trp-Arg-NHBn) |  |  |  |  |  |  | 
10 |  |  | N=C(N)NCCC[C@H](NC(=O)[C@H](Cc1ccc(-c2ccccc2)cc1)NC(=O)[C@@H](N)CCCNC(=N)N)C(=O)NCc1ccccc1 (H-Arg-[Bip]-Arg-NHBn) | 5 (≈ 7.78 µM) | 0.01 |  |  | 5 (≈ 7.78 µM) | 100 (≈ 156 µM) | 
11 |  |  | N=C(N)NCCC[C@H](NC(=O)[C@H](Cc1ccccc1)NC(=O)[C@@H](N)CCCNC(=N)N)C(=O)NCc1ccccc1 (H-Arg-Phe-Arg-NHBn) | 150 (≈ 265 µM) | 2.31 |  |  | 75 (≈ 132 µM) | > 150 | 
12 |  |  | N=C(N)NCCC[C@H](NC(=O)[C@H](Cc1c[nH]c2ccccc12)NC(=O)[C@@H](N)CCCNC(=N)N)C(=O)NCc1ccccc1 (H-Arg-Trp-Arg-NHBn) | 75 (≈ 124 µM) | 0.77 | 87.6 | 3.8 pmol/(s.cm2) | 25 (≈ 41.3 µM) | > 150 | 
13 |  |  | N=C(N)NCCC[C@H](N)C(=O)N[C@@H](Cc1ccc(NC(=N)N)cc1)C(=O)N[C@@H](Cc1c[nH]c2ccccc12)C(=O)NCc1ccccc1 (H-Arg-[Phe(4-guanidino)]-Trp-NHBn) | 50 (≈ 76.5 µM) | 0.38 |  |  | 15 (≈ 22.9 µM) | > 150 | 
14 |  |  | CC(C)(C)NCC(O)c1cc(O)cc(O)c1 (stereo not given) [TERBUTALINE] |  | 0.4 |  |  |  |  | 
15 |  |  | COCCc1ccc(OCC(O)CNC(C)C)cc1 (stereo not given) [METOPROLOL] |  | 3.23 |  |  |  |  | 
16 |  |  | CC(C)(C)c1cc(C(C)(C)C)c2[nH]c(C(C)(C)C)c(C[C@H](NC(=O)[C@@H](N)CCCNC(=N)N)C(=O)N[C@@H](CCCNC(=N)N)C(=O)NCc3ccccc3)c2c1 | 2.5 (≈ 3.23 µM) |  |  |  | 2.5 (≈ 3.23 µM) | 7.5 (≈ 9.69 µM) | 
17 | 43.5 |  | N=C(N)NCCC[C@H](NC(=O)[C@@H](N)Cc1c[nH]c2ccccc12)C(=O)O (H-Trp-Arg-OH) |  |  |  |  |  |  | 
18 |  | 0.03 | NS(=O)(=O)c1cc2c(cc1Cl)N=CNS2(=O)=O [CHLOROTHIAZIDE] |  |  |  |  |  |  | 
19 |  |  | CC(C)(C)c1cc(C(C)(C)C)c2[nH]c(C(C)(C)C)c(C[C@H](N)C(=O)N[C@@H](CCCNC(=N)N)C(N)=O)c2c1 | 15 (≈ 28.4 µM) | 0.43 | 20.3 | 34.8 pmol/(s.cm2) | 15 (≈ 28.4 µM) | > 150 | 0.6
20 |  |  | N=C(N)NCCC[C@H](NC(=O)[C@@H](N)CCCNC(=N)N)C(=O)N[C@@H](Cc1c[nH]c2ccccc12)C(=O)NCc1ccccc1 (H-Arg-Arg-Trp-NHBn) | 75 (≈ 124 µM) | 0.96 |  |  | 25 (≈ 41.3 µM) | > 150 | 
21 |  |  | N=C(N)NCCC[C@H](NC(=O)[C@@H](NC(=O)[C@@H](N)CCCNC(=N)N)C(c1ccccc1)c1ccccc1)C(N)=O (H-Arg-[Dip]-Arg-NH2) | 100 (≈ 181 µM) | 0.83 |  |  | > 150 | > 150 | 
22 |  |  | NC(=O)[C@H](CCCN=C(N)N)NC(=O)[C@H](Cc1c[nH]c2ccccc12)NC(=O)[C@@H](N)CCCN=C(N)N (H-Arg-Trp-Arg-NH2) | > 200 | 2.37 | 15.1 | 61.8 pmol/(s.cm2) |  | > 200 | 2.7
23 | 10.7 |  | N=C(N)NCCC[C@H](NC(=O)[C@@H](N)Cc1ccc(-c2ccccc2)cc1)C(=O)O (H-[Bip]-Arg-OH) |  |  |  |  |  |  | 
